Laboratory results taken from publication PMC5191920 (Biochimica et biophysica acta, 2016).
Entries after “also recorded” stand apart in the source; their conditions may differ. Ends that are not written are not given here.

What was measured:
isolated human HDL = test: Isothermal titration calorimetry, binding to HDL; conditions: isolated human HDL injected into peptide, PBS pH 7.4
Method in brief: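 Human HDL isolated by ultracentrifugation. Lipoprotein titrated into cell holding peptide or buffer alone: one small initial injection, then 35 injections, 180 s apart, with heat monitored continuously. Thermograms integrated to binding isotherms.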

DMPC vesicle clearance = format: physicochemical; conditions: peptide 100 ng/ml, DMPC 1 mg/ml, PBS, 24 °C, 60 min, absorbance 432 nm
Method in brief: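 Multilamellar DMPC vesicles (1 mg/ml) made by resuspending dried lipid in PBS and vortexing for 5 min. Peptide added to 100 ng/ml final. Absorbance at 432 nm read every 5 s for 60 min at 24 °C with fast shaking to prevent settling. Turbidity compared with a PBS-only control.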

human ABCA1 = human ABCA1 (Homo sapiens, UniProt O95477); test: Cholesterol efflux, ABCA1 transfected BHK cells; format: cell-based; conditions: ABCA1 expressing BHK cells, 18 h
Method in brief: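 BHK cells stably expressing human ABCA1 labelled 18 h with [3H]cholesterol in DMEM plus 10% fetal calf serum. Cells were washed, then switched to serum-free DMEM with 0.1 mg/ml fatty acid-free BSA. Peptide over a concentration range, or PBS, added for 18 h. Media filtered, cells lysed in 0.1% SDS/0.1 N NaOH, both counted by liquid scintillation. Efflux = media counts/(media + cell counts) × 100.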

[1] = Circular dichroism spectroscopy; format: physicochemical; conditions: 37 °C; for helicity, with TFE: 20% trifluoroethanol
Method in brief: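 Peptides at 0.2 mg/mL (final) in 10 mM phosphate buffer, with or without 20% trifluoroethanol, held at 37 °C. Far-UV spectra recorded from 190 to 240 nm on a spectropolarimeter. Ellipticity in mdeg converted to mean residue ellipticity (deg cm² dmol⁻¹).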

[2] = DMP cross-linking, SDS-PAGE; format: physicochemical; conditions: PBS, DMP:peptide 30:1, 2 h room temperature
Method in brief: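 Homo-bifunctional amine-reactive crosslinker dimethylpimelimidate reacted with peptide at 30:1 molar ratio (crosslinker:peptide) in PBS for 2 h at room temperature. Quenched with 1 M Tris. Products resolved by SDS-PAGE under reducing conditions and stained with Coomassie blue to visualise oligomeric species.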

isolated human LDL = test: Isothermal titration calorimetry, binding to LDL; conditions: for binding to LDL by ITC: isolated human LDL injected into peptide, PBS pH 7.4
Method in brief: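 Human LDL and HDL isolated by ultracentrifugation. Lipoprotein titrated into a cell holding peptide or buffer alone: one initial injection, then 35 injections spaced 180 s apart. Heat monitored throughout and thermograms integrated to isotherms.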

BHK cells = test: Visual cytotoxicity during cholesterol efflux experiments; format: cell-based; conditions: during the cholesterol efflux experiments
human red blood cells = test: Red blood cell lysis assay; format: cell-based; conditions: human RBCs, 0 – 100 µM, 2 h room temperature, 1% Triton X-100 = 100% lysis
Method in brief: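 Human erythrocytes washed 5 times in PBS with 5% glucose, pH 7.4. Incubated with peptide at 0–100 µM for 2 h at room temperature, then pelleted at 1000×g for 5 min. Supernatant absorbance read at 450 nm. 1% Triton X-100 served as the 100% lysis reference.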

[3] = test system: lipoproteins in human plasma; test: Exchangeability of LDL-bound peptide among lipoproteins; conditions: FITC labeled B38 on isolated LDL, then human plasma 1 h at 37 °C, FPLC
Method in brief: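 FITC-labelled peptide co-incubated with isolated human LDL for 1 h at 37 °C. LDL repurified by FPLC to remove unbound peptide, and LDL fractions pooled and concentrated. Peptide-loaded LDL then incubated with PBS or human plasma for 1 h at 37 °C. Transfer of fluorescent peptide to other lipoprotein classes measured.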

[4] = test system: apoB containing lipoproteins in human plasma; format: binding; conditions: FPLC separation, VLDL plus LDL
Method in brief: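 FITC-labelled peptide incubated with human plasma for 1 h at 37 °C. Separated on two Superose 6 columns in series in Tris buffer (10 mM Tris, 150 mM NaCl, 0.5 mM EDTA, 0.01% azide) at 0.5 mL/min, collecting 0.5 mL fractions. Enzymatic phospholipid assay located VLDL, LDL and HDL. Fluorescence read at ex 485 / em 535 nm. Each peak expressed as percent of total fluorescence.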

cells = conditions: ref [48]; cited from earlier work
[5] = 0.2 mg/mL peptide, 10 mM phosphate buffer

Sequence of human ABCA1 (O95477 whole entry): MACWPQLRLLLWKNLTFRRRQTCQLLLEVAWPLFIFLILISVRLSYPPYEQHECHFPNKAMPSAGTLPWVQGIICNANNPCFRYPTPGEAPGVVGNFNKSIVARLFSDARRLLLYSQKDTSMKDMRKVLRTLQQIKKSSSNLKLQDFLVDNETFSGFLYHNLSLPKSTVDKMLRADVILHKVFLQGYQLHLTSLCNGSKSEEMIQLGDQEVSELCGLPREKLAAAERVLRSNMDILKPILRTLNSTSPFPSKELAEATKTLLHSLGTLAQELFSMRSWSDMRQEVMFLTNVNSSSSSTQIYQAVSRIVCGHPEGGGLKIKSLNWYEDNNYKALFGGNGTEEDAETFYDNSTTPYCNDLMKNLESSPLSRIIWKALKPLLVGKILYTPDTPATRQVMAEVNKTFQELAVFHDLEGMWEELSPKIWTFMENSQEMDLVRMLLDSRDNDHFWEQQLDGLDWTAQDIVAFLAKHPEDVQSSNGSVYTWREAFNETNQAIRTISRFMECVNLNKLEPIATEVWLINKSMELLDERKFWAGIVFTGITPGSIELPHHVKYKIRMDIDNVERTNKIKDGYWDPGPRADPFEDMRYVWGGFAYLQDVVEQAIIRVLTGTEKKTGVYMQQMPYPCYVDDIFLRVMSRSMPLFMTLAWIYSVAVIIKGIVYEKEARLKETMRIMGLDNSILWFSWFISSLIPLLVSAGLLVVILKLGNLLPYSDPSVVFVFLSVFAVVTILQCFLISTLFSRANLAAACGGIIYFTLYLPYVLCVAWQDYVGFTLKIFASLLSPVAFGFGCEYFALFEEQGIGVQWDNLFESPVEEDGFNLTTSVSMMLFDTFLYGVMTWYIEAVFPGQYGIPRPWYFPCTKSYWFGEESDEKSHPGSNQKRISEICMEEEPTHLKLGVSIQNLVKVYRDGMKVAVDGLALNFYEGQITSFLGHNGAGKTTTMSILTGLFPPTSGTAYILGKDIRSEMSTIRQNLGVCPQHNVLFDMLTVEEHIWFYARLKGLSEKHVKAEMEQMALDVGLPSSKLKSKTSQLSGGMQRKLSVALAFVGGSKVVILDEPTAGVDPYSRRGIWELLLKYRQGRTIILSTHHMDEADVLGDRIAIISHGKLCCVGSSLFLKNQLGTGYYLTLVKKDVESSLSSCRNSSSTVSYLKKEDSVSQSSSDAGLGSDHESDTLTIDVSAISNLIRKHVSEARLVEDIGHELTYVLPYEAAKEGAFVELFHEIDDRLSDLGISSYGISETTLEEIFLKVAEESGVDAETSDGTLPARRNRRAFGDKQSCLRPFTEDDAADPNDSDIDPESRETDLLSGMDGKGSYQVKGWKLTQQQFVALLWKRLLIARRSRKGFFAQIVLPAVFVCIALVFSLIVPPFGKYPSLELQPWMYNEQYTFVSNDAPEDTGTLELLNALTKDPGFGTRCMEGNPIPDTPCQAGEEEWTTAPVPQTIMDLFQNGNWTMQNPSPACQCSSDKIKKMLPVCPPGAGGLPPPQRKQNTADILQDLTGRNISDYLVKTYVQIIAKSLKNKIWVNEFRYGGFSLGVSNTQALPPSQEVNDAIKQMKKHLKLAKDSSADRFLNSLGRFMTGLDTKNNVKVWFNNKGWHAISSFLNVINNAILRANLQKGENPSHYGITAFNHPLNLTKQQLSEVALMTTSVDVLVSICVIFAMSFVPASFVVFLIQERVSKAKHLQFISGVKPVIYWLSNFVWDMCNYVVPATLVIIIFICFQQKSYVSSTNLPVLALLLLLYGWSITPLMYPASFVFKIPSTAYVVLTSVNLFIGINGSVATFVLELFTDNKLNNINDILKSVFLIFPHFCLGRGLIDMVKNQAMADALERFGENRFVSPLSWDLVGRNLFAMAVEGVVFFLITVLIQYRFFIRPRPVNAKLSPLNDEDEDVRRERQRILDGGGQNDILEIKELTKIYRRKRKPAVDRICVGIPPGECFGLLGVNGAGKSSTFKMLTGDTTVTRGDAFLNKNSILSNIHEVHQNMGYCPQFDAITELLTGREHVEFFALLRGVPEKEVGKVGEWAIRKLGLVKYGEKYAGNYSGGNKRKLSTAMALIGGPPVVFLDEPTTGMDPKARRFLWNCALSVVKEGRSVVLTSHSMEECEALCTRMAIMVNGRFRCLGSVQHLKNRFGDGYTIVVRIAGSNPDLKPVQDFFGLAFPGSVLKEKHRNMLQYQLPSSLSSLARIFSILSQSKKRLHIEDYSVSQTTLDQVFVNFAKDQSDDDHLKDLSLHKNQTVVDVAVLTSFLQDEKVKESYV

Q: What does the source list for EKLKAKLKEGGEKLKAKLKE [FLANK]?
A: binding to HDL by ITC (isolated human HDL): did not appear to bind strongly to either lipoprotein; solubilization / clearance of DMPC vesicles (DMPC vesicle clearance): did not solubilize DMPC vesicles; cholesterol efflux, ABCA1 cells (human ABCA1): ineffective in promoting cholesterol efflux; helicity, with TFE [1, 5]: 38%; secondary structure by CD, aqueous solution ([1]; 10 mM phosphate buffer, no TFE): random coil structure; oligomeric forms in aqueous solution [2]: only found as monomer and dimer in aqueous solution; binding to LDL by ITC (isolated human LDL): did not appear to bind strongly to either lipoprotein

Q: For “EKLKAKLKEGGGLSDEAVTSLLPQLIEVSSPGGEKLKAKLKE [B07]”, which “helicity, with TFE” value [1, 5] is on record?
A: Its value is 40%.

Q: And the “secondary structure by CD, aqueous solution” value ([1]; 10 mM phosphate buffer, no TFE)?
A: Its value is “random coil structure”.

Q: Which results are given for “EKLKAKLKEGGKATLELSPWQMSALVQVHASQPSSFHDFPDLGGEKLKAKLKE [B61]”?
A: helicity, with TFE [1, 5]: 60%; secondary structure by CD, aqueous solution ([1]; 10 mM phosphate buffer, no TFE): random coil structure

Q: Which results are given for “EKLKAKLKEGGLNIKRGIISALLVPPETEEAGGEKLKAKLKE [B04]”?
A: helicity, with TFE [1, 5]: 43%; secondary structure by CD, aqueous solution ([1]; 10 mM phosphate buffer, no TFE): random coil structure

Q: For “EKLKAKLKEGGQELQRYLSLVGQVYSTLVTYISDWWTLGGEKLKAKLKE [B38]”, which “visual evidence of cytotoxicity” value (BHK cells) is on record?
A: Its value is “no visual evidence of cytotoxicity was observed”.

Q: And the “binding to HDL by ITC” value (isolated human HDL)?
A: Its value is “high affinity binding to both isolated HDL and LDL; also recorded: found to bind to high density lipoprotein (HDL) but with lower affinity than LDL”.

Q: And the “solubilization / clearance of DMPC vesicles” value (DMPC vesicle clearance)?
A: The value was “rapidly cleared the solution; also recorded: does not clear DMPC vesicles as rapidly”.

Q: And the “concentration above which a small amount of red cell lysis occurs” value (human red blood cells)?
A: Its value is “above 30 uM”.

Q: What about the exchangeability between lipoproteins [3] of the same substance?
A: The exchangeability between lipoproteins was “could exchange between lipoproteins; also recorded: exchangeable between lipoproteins”.

Q: And the “cholesterol efflux, ABCA1 cells” value (human ABCA1)?
A: Its value is “capable of ABCA1-dependent cholesterol efflux from cells; also recorded: promotes ABCA1 specific cholesterol efflux”.

Q: And the “percent of peptide bound to apoB containing lipoproteins” value [4]?
A: The value was 17%.

Q: What about the “helicity, with TFE” value [1, 5] of the same substance?
A: The value was 59%.

Q: What about the “helicity, aqueous solution” value ([1]; 0.2 mg/mL peptide, 10 mM phosphate buffer, no TFE) of the same substance?
A: The value was 40.1%.

Q: And the “secondary structure by CD, aqueous solution” value ([1]; 10 mM phosphate buffer, no TFE)?
A: Its value is “α-helical secondary structure; also recorded: formed an α-helix in aqueous buffer”.

Q: And the “helicity, with POPC vesicles” value ([1]; POPC vesicles added (also printed POPS))?
A: The value was 42.4%.

Q: What about the “secondary structure by CD, with POPC vesicles” value ([1]; POPC vesicles added) of the same substance?
A: Its value is “slight increase in helicity”.

Q: What about the “oligomeric forms in aqueous solution” value [2] of the same substance?
A: Its value is “presence of B38 oligomers in aqueous solution”.

Q: And the “total binding energy for LDL relative to HDL” value (isolated human LDL; ITC, isolated human LDL vs. HDL)?
A: Its value is 2.7 times.

Q: What about the “lipoprotein binding of synthesized HCD peptides” value (isolated human LDL; ITC, lipoprotein class not specified) of the same substance?
A: The value was “showed significant lipoprotein binding capacity”.

Q: What about the “shape of ITC thermal energy curve” value (isolated human LDL; binding to lipoprotein particles) of the same substance?
A: The value was “U-shaped curve”.

Q: What about the “binding to LDL by ITC” value (isolated human LDL) of the same substance?
A: The value was “high affinity binding to both isolated HDL and LDL; also recorded: only peptide with significant binding affinity for LDL”.

Q: And the “binding energy in buffer control” value (isolated human LDL; peptide in buffer control (no LDL))?
A: The value was “lack of significant binding energy”.

Q: With “DWLKAFYDKVAEKLKEAFPDWAKAAYDKAAEKAKEAA [5A, reference compound]” as the substance, how does the “solubilization / clearance of DMPC vesicles” value (DMPC vesicle clearance) read?
A: The value was “rapidly cleared the solution”.

Q: For “apoB: large amphipathic protein, structural scaffold of several classes of lipoproteins”, which “cholesterol efflux from cells” value (cells) is on record?
A: The value was “does not promote cholesterol efflux from cells”.
